Broadly, the ED50 is the midpoint of the dose-response relation. By IC50 is commonly meant the concentration needed to halve the response being measured. A higher IC50 goes with weaker potency. Usually inhibition stands for the share of the control response that was lost under treatment. The low end stands for little suppression, the high end for strong suppression.

The text below walks through data of ChEMBL document CHEMBL1129329, “Structure-activity studies of 6-substituted decahydroisoquinoline-3-carboxylic acid AMPA receptor antagonists. 2. Effects of distal acid bioisosteric substitution, absolute stereochemical preferences, and in vivo activity” (J Med Chem, 1996).

Test [1] concerns Mus musculus. Put plainly: Minimum effective dose to block the lethality induced by 200 mg/kg ip dose of NMDA. Type of test: functional. Conditions: route intraperitoneal. Summed up:
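Mice dosed ip 30 min before a 200 mg/kg ip NMDA challenge. Minimum effective dose is the lowest dose giving greater than 50% protection from lethality among all mice tested.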

Test [2] concerns Mus musculus. Nature of the test: Effective dose to block maximal electroshock-induced convulsions in mice, administered intraperitoneally. Type of test: functional. Conditions: ip.
Test [3] deals with Mus musculus. Nature of the test: Effective dose to produce neurological impairments in mice using the horizontal screen assay, administered intraperitoneally. Type of test: functional. Conditions: ip. The gist of the method:
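Mice dosed intraperitoneally 30 min before testing were placed on a horizontal screen, which was then turned upside down. Unimpaired mice climb back to the top within 2 min; failure indicates neurological impairment. This was done before MES testing.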

For test [4], the system named is Mus musculus. Put plainly: Effective dose to block ATPA-induced muscle rigidity in mice at a dose of 30 mg/kg administered intraperitoneally. The following applies: ip.
For test [5], the target named is T1, Glutamate receptor ionotropic, AMPA (Rattus norvegicus, UniProt P19490+P19491+P19492+P19493). Nature of the test: Compound was tested for AMPA receptor antagonistic activity by measuring its ability to inhibit depolarizations induced by 10 uM quisqualic acid in rat cortical slice preparation. Format: functional.
Test [6] has as its target T1, Glutamate receptor ionotropic, AMPA. Nature of the test: Binding affinity against Ionotropic glutamate receptor AMPA using [3H]AMPA 19755 radioligand. Format: protein-complex assay.
Test [7] addresses Glutamate receptor ionotropic, kainate. Nature of the test: Antagonism at Ionotropic glutamate receptor kainate by inhibition of depolarizations induced by 10 uM kainic acid in rat cortical slice preparation. Type of test: functional.
Test [8] shares this target. Nature of the test: Binding affinity against Ionotropic glutamate receptor kainate using [3H]-Kainic acid 19755 radioligand. Type of test: protein-complex assay. The gist of the method: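 Displacement of radioligand binding in rat cortical tissue: [3H]AMPA for AMPA sites, [3H]kainic acid for kainate sites. Assays run in triplicate unless otherwise indicated; some IC50 values come from a single assay.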

Test [9] deals with Glutamate NMDA receptor. Put plainly: Antagonism at NMDA receptor by inhibition of depolarizations induced by 40 uM NMDA in rat cortical slice preparation. Format: functional.
The target in test [10] is Glutamate NMDA receptor. Put plainly: Affinity of [3H]-CGS- 19755 radioligand to rat N-methyl-D-aspartate (NMDA) receptor. Format: protein-complex assay.
Test [11] concerns Mus musculus. Put plainly: Effective dose to block ATPA-induced muscle rigidity in mice at a dose of 30mg/kg, administered intravenously. Type of test: functional. Conditions: iv. The gist of the method:
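Mice given test agent ip 30 min before iv challenge with ATPA (30 mg/kg), a systemic AMPA agonist that produces characteristic muscle rigidity.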

The subject of test [12] is Mus musculus. Put plainly: Effective dose to block lethality induced by 200 mg/kg ip dose of NMDA. Type of test: functional. Conditions: route intraperitoneal. The gist of the method: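 Mice dosed ip 30 min before a 200 mg/kg ip NMDA challenge; protection from lethality recorded and ED50 (mg/kg, ip) derived.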
Test [13] deals with Glutamate receptor ionotropic, AMPA (Rattus norvegicus, UniProt P19491+P19492+P19493+P19490). Nature of the test: Compound was tested for AMPA receptor antagonistic activity by measuring its ability to inhibit depolarizations induced by 40 uM AMPA in rat cortical slice preparation; agonist. Type of test: functional.
The target of test [14] is Glutamate NMDA receptor (Rattus norvegicus) (UniProt P35439+Q00959+Q00960+Q00961+Q62645+Q8VHN2+Q9R1M7). Nature of the test: Compound was tested for NMDA receptor antagonistic activity by measuring its ability to inhibit depolarizations induced by 40 uM NMDA in rat cortical slice preparation at 100 uM. Type of test: functional.

Glutamate receptor ionotropic, AMPA (Rattus norvegicus, UniProt P19491+P19492+P19493+P19490), sequence (P19491 whole entry): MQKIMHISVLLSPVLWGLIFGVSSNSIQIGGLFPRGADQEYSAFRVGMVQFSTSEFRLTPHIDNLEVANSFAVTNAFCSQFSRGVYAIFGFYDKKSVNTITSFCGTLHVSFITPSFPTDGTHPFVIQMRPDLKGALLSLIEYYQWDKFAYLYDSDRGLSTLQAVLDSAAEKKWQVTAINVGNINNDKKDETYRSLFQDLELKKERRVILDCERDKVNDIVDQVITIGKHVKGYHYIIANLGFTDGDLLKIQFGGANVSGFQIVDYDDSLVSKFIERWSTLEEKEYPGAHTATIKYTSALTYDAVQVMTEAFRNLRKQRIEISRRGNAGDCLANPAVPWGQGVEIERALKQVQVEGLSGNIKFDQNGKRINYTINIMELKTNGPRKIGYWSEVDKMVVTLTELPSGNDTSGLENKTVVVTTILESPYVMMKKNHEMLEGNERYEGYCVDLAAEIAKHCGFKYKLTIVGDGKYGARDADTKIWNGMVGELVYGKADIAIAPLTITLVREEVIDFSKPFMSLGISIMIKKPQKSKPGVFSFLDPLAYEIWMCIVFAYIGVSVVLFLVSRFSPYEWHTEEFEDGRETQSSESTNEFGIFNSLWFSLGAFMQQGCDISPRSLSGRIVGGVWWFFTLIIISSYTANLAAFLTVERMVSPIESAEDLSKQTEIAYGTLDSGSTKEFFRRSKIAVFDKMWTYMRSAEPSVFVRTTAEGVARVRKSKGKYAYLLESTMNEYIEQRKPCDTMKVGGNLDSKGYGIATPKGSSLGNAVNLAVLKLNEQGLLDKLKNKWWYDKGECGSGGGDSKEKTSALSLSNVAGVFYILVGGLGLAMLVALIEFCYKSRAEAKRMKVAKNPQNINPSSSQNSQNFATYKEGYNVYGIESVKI
Glutamate receptor ionotropic, AMPA (Rattus norvegicus, UniProt P19491+P19492+P19493+P19490), sequence (P19492 whole entry): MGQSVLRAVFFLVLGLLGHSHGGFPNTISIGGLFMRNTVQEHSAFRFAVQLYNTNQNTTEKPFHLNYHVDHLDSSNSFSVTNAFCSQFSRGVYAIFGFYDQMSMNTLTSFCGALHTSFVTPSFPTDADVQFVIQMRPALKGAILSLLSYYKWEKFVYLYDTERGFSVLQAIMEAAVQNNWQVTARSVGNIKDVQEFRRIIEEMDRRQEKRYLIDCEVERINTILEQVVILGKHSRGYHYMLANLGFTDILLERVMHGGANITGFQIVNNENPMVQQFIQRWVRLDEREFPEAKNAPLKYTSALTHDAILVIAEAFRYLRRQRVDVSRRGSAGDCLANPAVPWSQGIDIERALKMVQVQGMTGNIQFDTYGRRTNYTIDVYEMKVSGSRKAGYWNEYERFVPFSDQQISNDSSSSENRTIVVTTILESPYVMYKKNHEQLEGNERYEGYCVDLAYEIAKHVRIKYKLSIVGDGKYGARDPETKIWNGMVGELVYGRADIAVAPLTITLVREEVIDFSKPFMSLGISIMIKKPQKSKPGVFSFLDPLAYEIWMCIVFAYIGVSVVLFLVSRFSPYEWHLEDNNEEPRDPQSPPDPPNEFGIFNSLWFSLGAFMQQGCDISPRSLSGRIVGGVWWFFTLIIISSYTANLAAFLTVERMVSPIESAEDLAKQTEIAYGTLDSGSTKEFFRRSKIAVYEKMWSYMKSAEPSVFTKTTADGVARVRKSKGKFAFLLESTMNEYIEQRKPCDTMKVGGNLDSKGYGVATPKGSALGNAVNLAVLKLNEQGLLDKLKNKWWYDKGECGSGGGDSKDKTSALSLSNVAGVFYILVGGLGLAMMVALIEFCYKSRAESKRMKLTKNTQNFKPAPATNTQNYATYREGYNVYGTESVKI
Glutamate receptor ionotropic, AMPA (Rattus norvegicus, UniProt P19491+P19492+P19493+P19490), sequence (P19493 whole entry): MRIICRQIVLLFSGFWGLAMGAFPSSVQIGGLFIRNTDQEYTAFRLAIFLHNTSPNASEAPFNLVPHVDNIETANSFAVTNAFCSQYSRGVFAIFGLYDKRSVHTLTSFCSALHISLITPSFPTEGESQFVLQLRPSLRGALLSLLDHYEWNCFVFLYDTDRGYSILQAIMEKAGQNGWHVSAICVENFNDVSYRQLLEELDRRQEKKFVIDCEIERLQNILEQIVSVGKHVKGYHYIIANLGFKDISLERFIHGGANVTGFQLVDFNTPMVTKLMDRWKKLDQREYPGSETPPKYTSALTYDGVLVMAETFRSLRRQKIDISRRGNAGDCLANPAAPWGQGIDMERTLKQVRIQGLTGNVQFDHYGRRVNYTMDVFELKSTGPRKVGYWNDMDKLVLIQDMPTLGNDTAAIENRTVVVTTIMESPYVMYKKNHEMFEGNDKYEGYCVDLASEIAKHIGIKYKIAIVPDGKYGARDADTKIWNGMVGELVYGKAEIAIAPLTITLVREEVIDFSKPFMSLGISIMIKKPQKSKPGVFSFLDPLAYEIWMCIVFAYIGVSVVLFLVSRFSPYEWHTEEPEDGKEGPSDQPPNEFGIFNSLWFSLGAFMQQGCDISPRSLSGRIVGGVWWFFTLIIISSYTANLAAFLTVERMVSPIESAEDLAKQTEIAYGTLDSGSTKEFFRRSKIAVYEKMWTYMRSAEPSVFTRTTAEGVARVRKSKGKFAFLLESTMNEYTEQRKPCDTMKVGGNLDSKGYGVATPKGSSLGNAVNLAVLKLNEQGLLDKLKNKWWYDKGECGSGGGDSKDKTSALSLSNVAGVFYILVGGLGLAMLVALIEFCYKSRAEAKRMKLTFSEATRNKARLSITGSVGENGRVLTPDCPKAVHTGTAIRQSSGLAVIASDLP
Glutamate receptor ionotropic, AMPA (Rattus norvegicus, UniProt P19491+P19492+P19493+P19490), sequence (P19490 whole entry): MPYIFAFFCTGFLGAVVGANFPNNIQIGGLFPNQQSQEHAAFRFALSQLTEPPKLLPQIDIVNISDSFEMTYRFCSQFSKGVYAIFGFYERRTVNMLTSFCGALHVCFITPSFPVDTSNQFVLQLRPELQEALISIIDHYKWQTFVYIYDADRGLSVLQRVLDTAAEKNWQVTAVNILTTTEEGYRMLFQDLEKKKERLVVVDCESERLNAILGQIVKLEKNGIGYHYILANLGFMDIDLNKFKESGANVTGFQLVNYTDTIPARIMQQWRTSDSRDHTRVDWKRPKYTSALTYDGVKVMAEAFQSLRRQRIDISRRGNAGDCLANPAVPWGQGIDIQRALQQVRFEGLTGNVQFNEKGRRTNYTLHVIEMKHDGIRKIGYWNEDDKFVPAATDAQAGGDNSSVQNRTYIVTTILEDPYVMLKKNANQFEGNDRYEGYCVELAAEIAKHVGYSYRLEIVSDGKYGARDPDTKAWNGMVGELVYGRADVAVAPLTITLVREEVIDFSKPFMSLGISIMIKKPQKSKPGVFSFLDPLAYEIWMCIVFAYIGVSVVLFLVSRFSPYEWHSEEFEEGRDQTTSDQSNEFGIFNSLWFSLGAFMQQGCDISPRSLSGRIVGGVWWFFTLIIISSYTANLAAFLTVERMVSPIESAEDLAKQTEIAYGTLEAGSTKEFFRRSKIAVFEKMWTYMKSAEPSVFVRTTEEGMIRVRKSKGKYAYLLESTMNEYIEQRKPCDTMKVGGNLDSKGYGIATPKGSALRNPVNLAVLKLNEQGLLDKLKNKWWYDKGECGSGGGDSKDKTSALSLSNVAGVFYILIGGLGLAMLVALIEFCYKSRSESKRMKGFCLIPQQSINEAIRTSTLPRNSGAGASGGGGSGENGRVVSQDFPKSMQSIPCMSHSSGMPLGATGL

With `O=C(O)[C@@H]1C[C@H]2C[C@@H](OCc3nn[nH]n3)CC[C@H]2CN1`, the ED50 in the test on Mus musculus [1] was 80 mg/kg; with Mus musculus [2], 24.7 mg/kg; with Mus musculus [3], 21 mg/kg; in the test on Mus musculus [4] it was 30.6 mg/kg.

Take `O=C(O)CC[C@H]1CC[C@H]2CN[C@H](C(=O)O)C[C@H]2C1`: the IC50 was 42 µM in [5]; 27.8 µM in test [6]; over 100 µM in test [7]; over 100 µM in test [8]; 57 µM on Glutamate NMDA receptor [9]; 43.9 µM on Glutamate NMDA receptor [10]. Besides, the ED50 in the test on Mus musculus [2], in the test on Mus musculus [3] and in the test with Mus musculus [4] was over 100 mg/kg in each case.

Regarding `O=C(O)[C@@H]1C[C@H]2C[C@@H](c3nnn[nH]3)CC[C@H]2CN1`, the median effective dose (ED50) in the test on Mus musculus [11] came out at 44.5 mg/kg; in the test on Mus musculus [12], 19.4 mg/kg; in the test with Mus musculus [2], 24.1 mg/kg.

`O=C(O)[C@@H]1C[C@H]2C[C@@H](Cn3nnnc3S)CC[C@H]2CN1` (racemic): the IC50 result in test [13] is “Agonist”; in test [6] it was 12.9 µM; in test [8] it was 16.7 µM; at Glutamate NMDA receptor [10] it was over 10 µM.

In the case of `O=C(O)[C@@H]1C[C@H]2C[C@@H](CCc3nn[nH]n3)CC[C@H]2CN1`, in test [14], the inhibition is 60%.
